Calls of active or inactive are those of the source. No cut-off for these calls is given here.
What was measured:
SU-DHL-1 = assay: Induction of STAT4 expression in human SU-DHL-1 cells at 0.25 to 100 uM incubated for 4 hrs by Western blot analysis; type: functional, cell-based; settings: dose 0.25-100 µM
[1] = molecular target: T1, Signal transducer and activator of transcription 1-alpha/beta (Homo sapiens) (UniProt P42224); assay: Induction of STAT1 degradation in human SUP-M2 cells at 0.25 to 100 uM incubated for 14 hrs by Western blot analysis; type: cell-based; settings: SUPM2, dose 0.25-100 µM
T1 sequence (whole entry): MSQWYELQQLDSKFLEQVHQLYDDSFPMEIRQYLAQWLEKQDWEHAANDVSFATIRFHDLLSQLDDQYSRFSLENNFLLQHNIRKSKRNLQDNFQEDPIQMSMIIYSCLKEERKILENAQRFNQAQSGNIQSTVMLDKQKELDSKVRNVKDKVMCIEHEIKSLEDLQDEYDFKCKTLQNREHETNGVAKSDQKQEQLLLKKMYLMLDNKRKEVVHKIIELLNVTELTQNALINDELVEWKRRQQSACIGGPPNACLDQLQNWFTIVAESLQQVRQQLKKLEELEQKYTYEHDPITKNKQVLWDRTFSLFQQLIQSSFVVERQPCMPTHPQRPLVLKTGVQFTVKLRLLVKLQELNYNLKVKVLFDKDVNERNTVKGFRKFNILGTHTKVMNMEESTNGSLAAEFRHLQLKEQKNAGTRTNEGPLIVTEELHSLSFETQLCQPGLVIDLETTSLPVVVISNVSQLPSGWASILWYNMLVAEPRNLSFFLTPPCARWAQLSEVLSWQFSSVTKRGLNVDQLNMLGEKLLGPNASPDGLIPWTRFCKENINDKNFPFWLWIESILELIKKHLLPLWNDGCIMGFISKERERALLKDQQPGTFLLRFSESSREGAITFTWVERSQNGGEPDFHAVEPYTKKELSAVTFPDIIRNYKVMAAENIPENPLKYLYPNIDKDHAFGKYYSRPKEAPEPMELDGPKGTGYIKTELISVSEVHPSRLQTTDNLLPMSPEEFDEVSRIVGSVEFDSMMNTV
Summary of the method: (§1)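 SU-DHL-1 or SUP-M2 cells treated over 25 nM to 100 μM. STAT family proteins assessed by Western blot.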

[2] = molecular target: T1, Signal transducer and activator of transcription 1-alpha/beta (Homo sapiens); assay: Induction of STAT1 degradation in human SU-DHL-1 cells at 0.25 to 100 uM incubated for 14 hrs by Western blot analysis; type: cell-based; settings: dose 0.25-100 µM; summary of the method: as §1
[3] = molecular target: T2, Signal transducer and activator of transcription 5A (Homo sapiens) (UniProt P42229); assay: Induction of STAT5 degradation in human MOLM16 cells at 0.25 to 100 uM incubated for 4 hrs by Western blot analysis; type: cell-based; settings: dose 0.25-100 µM
T2 sequence (whole entry): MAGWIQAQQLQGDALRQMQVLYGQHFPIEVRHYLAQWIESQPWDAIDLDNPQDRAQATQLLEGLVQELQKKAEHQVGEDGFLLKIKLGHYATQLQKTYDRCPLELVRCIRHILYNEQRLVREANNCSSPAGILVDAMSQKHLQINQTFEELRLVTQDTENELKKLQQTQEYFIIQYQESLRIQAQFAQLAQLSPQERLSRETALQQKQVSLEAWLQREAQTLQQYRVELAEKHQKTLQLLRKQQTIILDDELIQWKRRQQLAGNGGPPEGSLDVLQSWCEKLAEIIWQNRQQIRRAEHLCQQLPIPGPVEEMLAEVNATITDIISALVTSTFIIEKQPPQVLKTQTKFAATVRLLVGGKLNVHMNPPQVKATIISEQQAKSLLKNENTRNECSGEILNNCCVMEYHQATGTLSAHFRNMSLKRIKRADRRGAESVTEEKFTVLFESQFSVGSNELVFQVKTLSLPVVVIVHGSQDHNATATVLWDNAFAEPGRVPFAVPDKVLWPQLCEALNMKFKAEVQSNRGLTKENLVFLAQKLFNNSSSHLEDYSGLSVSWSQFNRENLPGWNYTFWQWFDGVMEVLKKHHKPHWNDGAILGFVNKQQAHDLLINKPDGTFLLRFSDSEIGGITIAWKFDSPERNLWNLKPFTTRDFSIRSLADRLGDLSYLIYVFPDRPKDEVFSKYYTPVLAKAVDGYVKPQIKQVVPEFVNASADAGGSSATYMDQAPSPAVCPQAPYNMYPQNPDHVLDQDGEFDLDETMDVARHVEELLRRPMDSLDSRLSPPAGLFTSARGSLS
Summary of the method: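 Cells treated 4 h with compounds across 25 nM to 100 μM; STAT proteins detected by Western blot with GAPDH as loading control; STAT3 DC50 estimated by densitometry of STAT3 relative to GAPDH. Applies to MOLM-16 for all STATs, and to SU-DHL-1 and SUP-M2 for STAT3.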

[4] = molecular target: T1, Signal transducer and activator of transcription 1-alpha/beta (Homo sapiens); assay: Induction of STAT1 degradation in human MOLM16 cells at 0.25 to 100 uM incubated for 4 hrs by Western blot analysis; type: cell-based; settings: dose 0.25-100 µM
Summary of the method: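 MOLM-16 cells treated for 4 h over 25 nM to 100 μM. STAT proteins assessed by Western blot with GAPDH as loading control.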

[5] = Drug metabolism in complete cell culture medium assessed as 5-amino-4-(4-(8-((5S,8S,10aR)-8-((S)-5-amino-1-(benzhydrylamino)-1,5-dioxopentan-2-ylcarbamoyl)-6-oxo-5-(5-(phosphonocarbonyl)-1H-indole-2-carboxamido)octahydropyrrolo[1,2-a][1,5]diazocin-3(4H)-yl)-8-oxooct-1-ynyl)-1-oxoisoindolin-2-yl)-5-oxopentanoic acid after 96 hrs by LC/MS/MS analysis
Summary of the method: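 Parent compound incubated in the cell culture medium used for the cellular assays, with or without cells, at 37 °C. Percentages of the hydrolysis product and the glutarimide ring-opened product measured at time points up to 96 h.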

[6] = molecular target: Signal transducer and activator of transcription 3 (Homo sapiens, UniProt P40763); assay: Binding affinity to recombinant STAT3 (unknown origin) assessed as inhibition constant incubated for 1 hr by fluorescence polarization assay
Summary of the method: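 Competitive fluorescence-polarization binding assay with recombinant human STAT3 protein. Ki derived from competitive binding curves.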

[7] = Drug uptake in SCID mouse xenografted with human MOLM16 cells assessed as drug level in plasma at 50 mg/kg, iv measured after 6 hrs by LC-MS/MS; type: ADME, organism-based
Summary of the method: (§2)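 SCID mice bearing MOLM-16 xenografts given a single iv dose of 50 mg/kg. Concentrations of parent and hydrolysis product measured in plasma (ng/mL) and tumor tissue (ng/g) at 1, 6 and 24 h.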

[8] = Drug uptake in SCID mouse xenografted with human MOLM16 cells assessed as drug level in tumor tissue at 50 mg/kg, iv measured after 24 hrs by LC-MS/MS; type: ADME, organism-based; settings: read-out: Drug uptake; summary of the method: as §2
[9] = Drug uptake in SCID mouse xenografted with human MOLM16 cells assessed as drug level in tumor tissue at 50 mg/kg, iv measured after 1 hrs by LC-MS/MS; type: ADME, organism-based; settings: read-out: Drug uptake; summary of the method: as §2
[10] = Drug uptake in SCID mouse xenografted with human MOLM16 cells assessed as drug level in tumor tissue at 50 mg/kg, iv measured after 6 hrs by LC-MS/MS; type: ADME, organism-based; settings: read-out: Drug uptake; summary of the method: as §2
[11] = Drug uptake in SCID mouse xenografted with human MOLM16 cells assessed as drug level in plasma at 50 mg/kg, iv measured after 1 hrs by LC-MS/MS; type: ADME, organism-based; summary of the method: as §2
[12] = Drug uptake in SCID mouse xenografted with human MOLM16 cells assessed as drug level in plasma at 50 mg/kg, iv measured after 24 hrs by LC-MS/MS; type: ADME, organism-based; summary of the method: as §2

Signal transducer and activator of transcription 3, sequence (P40763 whole entry): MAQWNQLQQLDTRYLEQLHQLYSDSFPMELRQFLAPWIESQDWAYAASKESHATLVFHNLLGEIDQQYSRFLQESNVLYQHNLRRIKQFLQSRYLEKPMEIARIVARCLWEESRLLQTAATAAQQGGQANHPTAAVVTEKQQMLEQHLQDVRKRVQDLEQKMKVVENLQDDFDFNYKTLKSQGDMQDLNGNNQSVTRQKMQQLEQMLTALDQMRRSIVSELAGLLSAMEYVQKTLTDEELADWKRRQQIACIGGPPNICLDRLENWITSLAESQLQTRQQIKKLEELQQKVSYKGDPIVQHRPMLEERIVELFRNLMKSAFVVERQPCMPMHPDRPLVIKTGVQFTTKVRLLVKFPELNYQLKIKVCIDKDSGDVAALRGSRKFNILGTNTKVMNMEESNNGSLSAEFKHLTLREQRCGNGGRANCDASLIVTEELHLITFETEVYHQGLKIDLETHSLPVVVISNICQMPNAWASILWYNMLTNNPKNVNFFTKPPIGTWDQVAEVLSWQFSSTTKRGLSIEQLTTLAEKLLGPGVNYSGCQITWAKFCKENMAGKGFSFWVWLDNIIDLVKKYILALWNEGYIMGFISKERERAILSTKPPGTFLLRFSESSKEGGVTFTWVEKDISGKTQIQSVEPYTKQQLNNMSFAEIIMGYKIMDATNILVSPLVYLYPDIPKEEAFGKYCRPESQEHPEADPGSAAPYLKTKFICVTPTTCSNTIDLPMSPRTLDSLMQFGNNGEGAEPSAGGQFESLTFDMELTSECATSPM

| SMILES | Activity (SU-DHL-1) | Activity [1] | Activity [2] | Activity [3] | Activity [4] | Drug metabolism [5] [%] | Ki [6] [nM] | concentration at 6 h [7] [ng/mL] | concentration at 24 h [8] [ng/g] | concentration at 1 h [9] [ng/g] | concentration at 6 h [10] [ng/g] | concentration at 1 h [11] [ng/mL] | concentration at 24 h [12] [ng/mL] |
| --- | --- | --- | --- | --- | --- | --- | --- | --- | --- | --- | --- | --- | --- |
| CC(=O)N1CC[C@H]2CC[C@@H](C(=O)N[C@@H](CCC(N)=O)C(=O)NC(c3ccccc3)c3ccccc3)N2C(=O)[C@@H](NC(=O)c2cc3cc(C(=O)P(=O)(O)O)ccc3[nH]2)C1 | inactive | inactive | inactive | inactive | inactive | – | – | – | – | – | – | – | – |
| CC(=O)N1CC[C@H]2CC[C@@H](C(=O)N[C@@H](CCC(N)=O)C(=O)NC(c3ccccc3)c3ccccc3)N2C(=O)[C@@H](NC(=O)c2cc3cc(C(F)(F)P(=O)(O)O)ccc3[nH]2)C1 | inactive | inactive | inactive | inactive | inactive | – | – | – | – | – | – | – | – |
| NC(=O)CC[C@H](NC(=O)[C@@H]1CC[C@@H]2CCN(C(=O)CCCCCC#Cc3cccc4c3CN(C3CCC(=O)NC3=O)C4=O)C[C@H](NC(=O)c3cc4cc(C(F)(F)P(=O)(O)O)ccc4[nH]3)C(=O)N21)C(=O)NC(c1ccccc1)c1ccccc1 (some centres not stated) | Active | – | – | – | – | 10 | 11.7 | 1300 | 275 | 7720 | 580 | 103000 | 58 |
| NC(=O)CC[C@H](NC(=O)[C@@H]1CC[C@@H]2CCN(C(=O)CCCCCC#Cc3cccc4c3CN(C3CCC(=O)NC3=O)C4=O)C[C@H](NC(=O)c3cc4cc(C(=O)P(=O)(O)O)ccc4[nH]3)C(=O)N21)C(=O)NC(c1ccccc1)c1ccccc1 (some centres not stated) | Active | inactive | inactive | inactive | inactive | < 10 | 5.1 | 49200 | 1800 | 16200 | 4780 | 85500 | 1360 |

From ChEMBL document CHEMBL4706770, “SD-91 as A Potent and Selective STAT3 Degrader Capable of Achieving Complete and Long-Lasting Tumor Regression” (ACS Med Chem Lett, 2021)
